This is a sample that favours compounds with a hit; in the whole collection about 2.3% have one here.
CSN inh: CSN deneddylation inhibition; Q92905; inhibition, % at 12.5 µM; 0.38% of 360,000 active; Purified CSN, SCF-Nedd8-OG deneddylation, fluorescence polarization;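 active = pattern-corrected inhibition above about 35%, with an unprinted fluorescence ratio check between 0.5 and 1.5, limit read from the data, passing the limit was not always enough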;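 note: 0% = enzyme with substrate and 100% = substrate without enzyme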
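Test system: purified human Csn5 enzyme expressed in HEK293T cells. Amount: 0.24 nM enzyme. Reagent: SCFSkp2-Nedd8OG substrate at 10 nM final. Schedule: 90 min incubation of compound, enzyme and substrate at room temperature. Detection: fluorescence polarization. Read-out: % inhibition of substrate cleavage by Csn5.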
Rpn11 inh: Rpn11 (human) deubiquitinase inhibition; human 26S proteasome, Ub4-pepOG fluorescence polarization; 20S core pre-blocked with epoxomicin; inhibition, % at 20 µM; 0.59% of 360,000 active;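 active = inhibition at 20 µM, scaled to each plate's controls, above about 33%, limit read from the data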
Target sequence (O00487 whole entry, looked up): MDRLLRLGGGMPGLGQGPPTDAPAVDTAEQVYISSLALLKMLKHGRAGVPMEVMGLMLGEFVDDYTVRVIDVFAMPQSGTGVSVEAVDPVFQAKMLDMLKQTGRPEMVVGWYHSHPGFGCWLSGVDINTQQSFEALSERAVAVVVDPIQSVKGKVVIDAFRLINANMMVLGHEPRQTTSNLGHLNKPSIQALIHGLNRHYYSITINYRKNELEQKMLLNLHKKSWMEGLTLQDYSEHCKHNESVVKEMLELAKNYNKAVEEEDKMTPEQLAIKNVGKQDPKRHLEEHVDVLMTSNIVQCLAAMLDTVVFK
TPT1 inhibitor: C. albicans TPT1 enzyme inhibition. recombinant caTPT1, FP RNA substrate dephosphorylation. inhibition, % at 5 µM. 0.81% of 300,000 active. AID 1962;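 active = inhibition above the mean of all tested compounds plus 3 SD, set per screening campaign, cut at about 24% in these data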;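 note: plate controls were DMSO alone for no effect and ferristatin control at 100 nM for full effect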
HNF4A DNA FP: change in binding of human HNF4 alpha to DNA; HNF4a-FITC DNA binding, fluorescence polarization, 1 h; activity change, % at 10 µM; 0.3% of 360,000 active; AID 1224865; in the data active = activity change above about 30%, passing the limit was not always enough
Myeloid diff MLP: myeloid differentiation induction; 1% of 360,000 active; ER-HoxA9 myeloid progenitors, lysozyme-GFP differentiation, flow cytometry; calls only at 10 µM;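 active = normalized GFP-positive differentiation at or above the plate's own cutoff, the solvent-only control mean plus 3 SD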;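 note: cells exposed to compound for four days before flow analysis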
caTPT1 confirm: confirmation of Candida albicans TPT1 inhibitors. shares compounds with TPT1 inhibitor. 74% of 2,400 active. recombinant caTPT1, fluorescence polarization, RNase T1 coupled. inhibition, % at 5 µM;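 active = inhibition above the primary screen limit, the mean inhibition of all tested compounds plus 3 SD, cut at about 25% in these data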
RNase T1 counter: counter-screen for TPT1 inhibitors: inhibitors of Aspergillus oryzae RNase T1; shares compounds with TPT1 inhibitor; RNase T1 cleavage, fluorescence polarization, 1536-well; inhibition, % at 5 µM; 83% of 2,400 active; AID 2153;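 active = inhibition above the solvent-only control well mean plus 3 SD, limit set per screening run, cut at about 23% in these data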;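 note: plate controls were DMSO wells with enzyme for no effect and wells without RNase T1 for full effect; inhibitors block cleavage so intact labeled substrate keeps polarization high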
Target sequence (P00651 whole entry, looked up): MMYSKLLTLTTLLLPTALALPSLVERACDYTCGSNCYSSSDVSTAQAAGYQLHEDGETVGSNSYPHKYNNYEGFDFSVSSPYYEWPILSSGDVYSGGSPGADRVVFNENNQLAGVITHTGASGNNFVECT
Rpn11 confirm: Rpn11 inhibition confirmation, single concentration. shares compounds with Rpn11 inh. purified human 26S proteasome, Ub4-pepOG fluorescence polarization; proteasome pretreated with epoxomicin. inhibition, % at 20 µM. 29% of 1,900 active. AID 602318
MMP-2 counter-1: counter-screen for RPN11 inhibitors: inhibition of human MMP-2 | 4% of 1,900 active | shares compounds with Rpn11 inh | recombinant MMP-2, FRET peptide cleavage fluorescence | inhibition, % at 20 µM;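 note: human MMP-2 activated beforehand with APMA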
Thrombin inh: counter-screen for RPN11 inhibitors: inhibition of bovine thrombin; shares compounds with Rpn11 inh; bovine thrombin cleavage of Ub4-pepOG, fluorescence polarization; inhibition, % at 20 µM; 13% of 1,900 active; AID 602333;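 active = mean inhibition at least 40% at 20 µM, or signal 3 deviations below plate average, so some actives read negative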;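 note: plate controls were thrombin with DMSO for no effect and buffer wells lacking thrombin for full effect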
CSN deneddyl val: validation of inhibitors of human CSN-mediated cullin deneddylation | 62% of 540 active | shares compounds with CSN inh | AID 720654 | inhibition, % at 16.6 µM | Csn5 deneddylation of SCF-Nedd8OG, fluorescence polarization, 90 min; in the data active = inhibition above about 50%;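 note: 0% = DMSO with enzyme and 100% = no enzyme wells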
MMP-2 counter-2: blocks human MMP-2 in a CSN deneddylation counter-screen; shares compounds with CSN inh; recombinant MMP-2, FRET substrate fluorescence, 60 min; inhibition, % at 16.6 µM; 33% of 540 active;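 active = corrected plate-normalized z-score of 5 or more, or -5 or less, or inhibition of 15% or more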;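 note: plate controls were DMSO wells with enzyme for no effect and buffer wells lacking MMP-2 for full effect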
Thrombin cntr: counter-screen for CSN deneddylation inhibitors: bovine thrombin inhibition | shares compounds with CSN inh | bovine thrombin cleavage of Ub4-pepOG, fluorescence polarization | inhibition, % at 16.6 µM | 49% of 540 active;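 active = inhibition at or above a set limit, with a fluorescence interference ratio between 0.5 and a set maximum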
* hit, by the source's call. Cut-off read from the data, not from the text of the source, unless noted: active = inhibition above about 40%; inactive = the rest.

For Nc1ccc(-n2c(N)c(C(=O)NCc3ccc4c(c3)OCO4)c3nc4ccccc4nc32)cc1 the results were CSN inh 0, Rpn11 inh 5, TPT1 inhibitor -2, HNF4A DNA FP 4 and Myeloid diff MLP inconclusive.
For Cc1ccc(N=Cc2sc(O)c3ccccc23)cc1 the results were CSN inh 40*, TPT1 inhibitor 142*, HNF4A DNA FP 77, Myeloid diff MLP inactive, caTPT1 confirm 111*, RNase T1 counter 109*, CSN deneddyl val 82*, MMP-2 counter-2 -10 and Thrombin cntr 57*.
Screening O=[N+]([O-])c1ccc(/C=C/C2=NN(c3ccccc3)C(c3ccco3)C2)cc1 (stereo not drawn) returned CSN inh 64*, TPT1 inhibitor 70*, HNF4A DNA FP 83*, Myeloid diff MLP active, caTPT1 confirm 64*, RNase T1 counter 66*, CSN deneddyl val 107*, MMP-2 counter-2 -18 and Thrombin cntr 40.
C=CCN1C(=O)/C(=C\C=C2\N(C)c3ccccc3C2(C)C)SC1=S was read as CSN inh 72*, TPT1 inhibitor 116*, HNF4A DNA FP 108, Myeloid diff MLP active, caTPT1 confirm 120*, RNase T1 counter 115*, CSN deneddyl val 117*, MMP-2 counter-2 -35* and Thrombin cntr -54.
`c1ccc(Oc2cnc3ccccc3n2)cc1` gave CSN inh 8, Rpn11 inh -2, TPT1 inhibitor -4, HNF4A DNA FP -5 and Myeloid diff MLP inactive.
`CCOC(=O)C1=C(C)N=c2s/c(=C/c3ccccc3)c(=O)n2C1c1ccc(OC)c(OC)c1` (stereo not drawn) gave CSN inh 0, Rpn11 inh 8, TPT1 inhibitor 9, HNF4A DNA FP -2 and Myeloid diff MLP inactive.
For CN(C)c1ccc(/C=C/C(=O)c2ccccc2O)cc1 the results were CSN inh 70*, TPT1 inhibitor 68*, HNF4A DNA FP 27, Myeloid diff MLP inactive, caTPT1 confirm 55*, RNase T1 counter 64*, CSN deneddyl val 92*, MMP-2 counter-2 -19 and Thrombin cntr 65*.
CCN1/C(=C/c2ccc3cc(C)ccc3[n+]2CC)Sc2ccccc21 was read as CSN inh 72*, TPT1 inhibitor 84*, HNF4A DNA FP 119*, Myeloid diff MLP inconclusive, caTPT1 confirm 97*, RNase T1 counter 103*, CSN deneddyl val 66*, MMP-2 counter-2 -23* and Thrombin cntr -61.
Screening CN(C)c1ccc(/C=C(/C(=O)c2ccc(Cl)cc2Cl)n2cncn2)cc1 returned CSN inh 79*, TPT1 inhibitor 121*, HNF4A DNA FP 92*, Myeloid diff MLP inactive, caTPT1 confirm 132*, RNase T1 counter 131*, CSN deneddyl val 93*, MMP-2 counter-2 -23* and Thrombin cntr 70*.
`CCOC(=O)N1CCN(C(=O)C[C@@H]2C[C@@]3(C(=O)OC)CC(C)(C)CC=C3N(Cc3ccccc3)C2=O)CC1` gave CSN inh -2, HNF4A DNA FP -2 and Myeloid diff MLP inactive.
`O=c1[nH]c(=S)[nH]c2c1C(c1ccc(Br)cc1)c1c([nH]c(=S)[nH]c1=O)O2` gave CSN inh 84*, Rpn11 inh 141*, TPT1 inhibitor 82*, HNF4A DNA FP -64, Myeloid diff MLP inactive, caTPT1 confirm 7, RNase T1 counter 9, Rpn11 confirm 49*, MMP-2 counter-1 22, Thrombin inh 28, CSN deneddyl val 50*, MMP-2 counter-2 33* and Thrombin cntr 85*.
Screening CCc1ccc(Nc2n[n+](-c3ccccc3)c(-c3ccc(N(CC)CC)cc3)s2)cc1 returned CSN inh 91*, TPT1 inhibitor 105*, HNF4A DNA FP 175, caTPT1 confirm 115*, RNase T1 counter 112*, CSN deneddyl val 13, MMP-2 counter-2 -79* and Thrombin cntr -84.
`CCOC(=O)[C@]12CCC=C1N(Cc1cccc3ccccc13)C(=O)[C@H](CC(=O)N1CCCC1)C2` gave CSN inh -1, HNF4A DNA FP 0 and Myeloid diff MLP inactive.
`Cc1cc(/C=N/Nc2ccc([N+](=O)[O-])cn2)c(C)n1-c1ccc(C(=O)O)cc1` gave CSN inh 53*, Rpn11 inh 31, TPT1 inhibitor 54*, HNF4A DNA FP 16, Myeloid diff MLP inactive, caTPT1 confirm 68*, RNase T1 counter 79*, CSN deneddyl val 90*, MMP-2 counter-2 13 and Thrombin cntr 2.
For CCN(CC)c1ccc(-c2sc(Nc3ccccc3)n[n+]2-c2ccc(F)cc2)cc1 the results were CSN inh 65*, TPT1 inhibitor 95*, HNF4A DNA FP 148, Myeloid diff MLP active, caTPT1 confirm 120*, RNase T1 counter 117*, CSN deneddyl val 146*, MMP-2 counter-2 6 and Thrombin cntr -29.
For C=C1CC(C(=O)N/N=C/c2ccccc2)C1 the results were CSN inh -7, Rpn11 inh -6, TPT1 inhibitor 2, HNF4A DNA FP -2 and Myeloid diff MLP inactive.
For Cc1cc(/C=C2/SC(=S)N(c3cccc(Cl)c3)C2=O)c(C)n1-c1cccnc1 the results were CSN inh 47*, Rpn11 inh 35, TPT1 inhibitor 114*, HNF4A DNA FP 43*, Myeloid diff MLP active, caTPT1 confirm 88*, RNase T1 counter 99*, CSN deneddyl val 128*, MMP-2 counter-2 -1 and Thrombin cntr 8.
`O=C(Nc1ccc2c(c1)COC2=O)c1ccc(Cl)c(Cl)c1` gave CSN inh 3, Rpn11 inh 8, TPT1 inhibitor 0, HNF4A DNA FP -1 and Myeloid diff MLP inactive.

Source: PubChem (several laboratories)
